Results taken from ChEMBL document CHEMBL1127809, “Pentamidine congeners. 2. 2-butene-bridged aromatic diamidines and diimidazolines as potential anti-Pneumocystis carinii pneumonia agents” (1994).
“And” between values parts separate entries of the source, which are not always exact repeats. Equal values may be shown once.

Experiments:
Format in all cases: functional
[1] = test system: Rattus norvegicus; assay: In vivo anti-Pneumocystis carinii toxicity in rats administered intravenously at 10 mg/kg/day; 0 indicates no local, clinical, histologic toxicity
In short: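 Host toxicity in immunosuppressed PCP rats dosed iv daily for 2 weeks. Animals were observed daily for health and well-being. Liver and kidney were examined by light microscopy for pathologic changes. Scoring: 0 = no local, clinical or histologic toxicity; 1+ = all survived, some local injection-site toxicity; 2+ = most survived, some severe distress, clinical toxicity and histopathology; 3+ = acute toxicity or decline with <50% deaths; 4+ = ≥50% deaths.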

[2] = organism: Rattus norvegicus; assay: Anti-Pneumocystis carinii activity was measured as percentage of number of cysts counted per gram of lung tissue; parameters: concentration or dose not given beside the values
In short: (§1)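 Immunosuppressed rats with PCP; compound given by daily iv injection over 2 weeks at 10 mg/kg/day, or at 5 or 1 mg/kg/day where shown. Saline is the negative control and pentamidine the positive control. Cysts are counted per gram of lung tissue and expressed as % of the saline-treated control ± SE (n rats). Significance is given as P vs saline or vs pentamidine.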

[3] = test system: Rattus norvegicus; assay: Anti- Pneumocystis carinii activity was measured as percentage of number of cysts counted per gram of lung tissue at a dose of 5.0 mg/kg/day; in short: as §1
[4] = test system: Rattus norvegicus; assay: Anti- Pneumocystis carinii activity was measured as percentage of number of cysts counted per gram of lung tissue at a dose of 10 mg/kg/day; in short: as §1
[5] = test system: Rattus norvegicus; assay: Anti- Pneumocystis carinii activity was measured as percentage of number of cysts counted per gram of lung tissue at a dose of 1 mg/kg/day; in short: as §1
[6] = organism: Rattus norvegicus; assay: Anti- Pneumocystis carinii activity was measured as percentage of number of cysts counted per gram of lung tissue; in short: as §1

SMILES | Toxicity [1] | Control [2] [%] | Toxicity ([1]; route intravenous) | also measured
COc1cc(C2=NCCN2)ccc1OC/C=C/COc1ccc(C2=NCCN2)cc1OC.Cl.Cl | Toxic | 1.5 | – | –
C(=C\COc1ccc(C2=NCCN2)cc1)/COc1ccc(C2=NCCN2)cc1.Cl.Cl | – | 1.22 | 0 | Control [3]: 5.61%; Control [4]: 1.38%; Control [5]: 39.6%
Cl.Cl.N=C(N)c1ccc(OC/C=C\COc2ccc(C(=N)N)cc2)cc1 | – | 1.1 | 0 | –
C(=C/COc1ccc(C2=NCCN2)cc1)/COc1ccc(C2=NCCN2)cc1.Cl.Cl | – | 1.22 | 0 | –
COc1cc(C(=N)N)ccc1OC/C=C/COc1ccc(C(=N)N)cc1OC.Cl | Local toxicity | 35.5 | – | –
N=C(N)c1ccc(OCCCCCOc2ccc(C(=N)N)cc2)cc1 [PENTAMIDINE] | – | – | 2 | Control [6]: <5.31% and <4.95%
COc1cc(C(=N)N)ccc1OC/C=C\COc1ccc(C(=N)N)cc1OC.Cl.Cl | – | 21.4 | 0 | –
Cl.Cl.N=C(N)c1ccc(OC/C=C/COc2ccc(C(=N)N)cc2)cc1 | – | 0.67 | 0 | –
COc1cc(C2=NCCN2)ccc1OC/C=C\COc1ccc(C2=NCCN2)cc1OC.Cl.Cl | Local toxicity | 15.6 | – | –
